From PubChem BioAssay
PostGolgi yeast: phenotypic screen on post-Golgi transport, primary screen | 98,000 tested, 0.9% active | AID 739, 2007 | post-Golgi transport phenotypic cell assay | inhibition, % at 10 µM;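 also: yeast cells grown in 1536-well plates; yeast grown about 18 h at 30C before absorbance read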
tolC growth inh: growth inhibitors of E. coli tolC mutant, primary screen, strain BW25113 ΔtolC::kan, 384-well. OD615. growth inhibition, % at 10 µM (by protocol). 65,000 tested, 2.2% active. AID 573, 2007;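 active = growth inhibition at or above a cutoff equal to the mean over every tested compound plus 3 SD, cut at about 60% in these data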;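 also: growth measured after 20 h incubation at 37 °C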
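Test system: E. coli BW25113 ΔtolC::kan bacteria | Medium: Kanamycin-containing LB broth (50 µg/mL) | Dosing: One dose of 10 µM final | Times: 20 h incubation with compound, 37 °C | Detection: Optical density read at 615 nm | Read-out basis: Percent growth inhibition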
HePTP inh: inhibitors of human HePTP phosphatase, primary screen, biochemical, absorbance, leukemia target | Tyrosine-protein phosphatase non-receptor type 7 (Homo sapiens), P35236 | recombinant HePTP phosphatase activity, OD absorbance | inhibition, % at 20 µM | 110,000 tested, 0.64% active | AID 521, 2006; in the data active = inhibition above about 50%;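 also: plate controls were vehicle for no effect and reference inhibitor for full effect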
Target sequence (P35236 whole entry, looked up): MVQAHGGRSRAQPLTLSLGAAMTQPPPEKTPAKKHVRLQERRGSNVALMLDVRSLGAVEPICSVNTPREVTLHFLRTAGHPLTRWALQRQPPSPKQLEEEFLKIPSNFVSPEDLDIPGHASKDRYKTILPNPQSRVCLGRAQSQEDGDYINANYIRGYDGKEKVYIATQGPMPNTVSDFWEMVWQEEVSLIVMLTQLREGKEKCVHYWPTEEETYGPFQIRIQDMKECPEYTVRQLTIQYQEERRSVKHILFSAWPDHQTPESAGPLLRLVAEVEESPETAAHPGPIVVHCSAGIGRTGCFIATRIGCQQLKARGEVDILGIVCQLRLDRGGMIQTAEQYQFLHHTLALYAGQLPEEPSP
Ecoli WT expand: growth inhibitors of wild-type E. coli, primary screen, strain BW25113, expanded library, OD600; 98,000 tested, 0.15% active; growth inhibition, % at 100 µM; OD600 absorbance;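 active = growth inhibition above about 50% at one test dose, limit read from the data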;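 also: growth measured after 20 h incubation at 37 °C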
PLAP act: PLAP enzyme activators, biochemical, luminescence, HTS. 96,000 tested, 1.2% active. activation fold at 20 µM. AID 696, 2007. purified PLAP enzyme, luminescent substrate read-out; active compounds read high; in the data active = activation fold above about 2
PostGolgi ctrl: growth inhibition of yeast control strain, primary screen, counter-screen for post-Golgi transport modulator project; efflux-deficient yeast background strain, growth absorbance A615, 16 h; 98,000 tested, 5% active; AID 738, 2007; inhibition, % at 10 µM
Numbers without * were called inactive. Only some compounds are listed: those with a hit (about 5.4% of all), similar ones and a draw of the others. Rule as the data show it, unless noted: active = inhibition above about 30%; inactive = the rest.

Cc1ccc(Cl)cc1N1CCN(C(=O)c2ccc(NS(=O)(=O)c3c(C)noc3C)cc2)CC1 was read as PostGolgi yeast 1.1, tolC growth inh 70.8*, HePTP inh -5.2, Ecoli WT expand -19.0, PLAP act 1.5 and PostGolgi ctrl -5.5.
Screening COc1ccc(C(=O)Nc2nc3ccccc3[nH]2)cc1S(=O)(=O)N1CCCC1 returned PostGolgi yeast 2.2, Ecoli WT expand 6.0, PLAP act 2* and PostGolgi ctrl 6.6.
For O=[N+]([O-])c1ccccc1S(=O)(=O)Nc1cccc(I)c1 the results were HePTP inh 4.0.
CCCCCNC(=O)c1ccc2c(=O)[nH]c3c(C(=O)NCC4CCCO4)sc(=S)n3c2c1 (stereo not drawn) was read as PostGolgi yeast -1.0, tolC growth inh 100.0*, HePTP inh 4.3, Ecoli WT expand -5.0, PLAP act 1.6 and PostGolgi ctrl 5.8.
Screening CC(=O)c1ccc(N2CCN(C(=O)c3ccc(Br)cc3)CC2)c(F)c1 returned PostGolgi yeast 86.8*, tolC growth inh 12.2, HePTP inh -5.0, Ecoli WT expand -2.0, PLAP act 1.3 and PostGolgi ctrl 53.6*.
For c1ccc(CN2CCN(CCN3CCn4c3nc3ccccc34)CC2)cc1 the results were PostGolgi yeast -6.3, tolC growth inh -15.6, HePTP inh 1.5, Ecoli WT expand 4.0, PLAP act 1.6 and PostGolgi ctrl 3.4.
For Cc1[nH]n(-c2ccc([N+](=O)[O-])cc2)c(=O)c1C=NCCN1CCN(C(=O)c2ccccc2)CC1 the results were PostGolgi yeast 1.3, Ecoli WT expand 6.0, PLAP act 2* and PostGolgi ctrl -0.5.
Screening O=C(/C=C/c1ccco1)Nc1ccccc1C(=O)O returned HePTP inh 95.5*.
`O=C(NCCc1ccccc1)C1c2ccccc2C(=O)N1C1CC1` (stereo not drawn) gave PostGolgi yeast 5.8, tolC growth inh -1.1, HePTP inh -7.2, Ecoli WT expand 0.0, PLAP act 0.9 and PostGolgi ctrl 3.3.
`CCc1ccc(N2C(=O)NC(=O)/C(=C\c3ccc(OCC(=O)O)c(Br)c3)C2=O)cc1` gave HePTP inh -20.4.
Cc1cc(C)nc(Nc2ncc(O)n2-c2ccc(C)c(Cl)c2)n1 was read as PostGolgi yeast 5.3, tolC growth inh -4.5, HePTP inh 2.2, Ecoli WT expand -11.0, PLAP act 1.9 and PostGolgi ctrl 6.5.
CCOC(=O)C1=C(O)/C(=C\c2ccc(CNC(=O)C(=O)Nc3ccccc3)o2)N=C1C was read as PostGolgi yeast 2.3, Ecoli WT expand 0.0, PLAP act 1.3 and PostGolgi ctrl 2.1.
`CCOc1ccccc1-c1nc(-c2cc3ccc(C)cc3[nH]c2=O)no1` gave PostGolgi yeast -7.7, tolC growth inh -0.8, HePTP inh 4.6, Ecoli WT expand -14.0 and PostGolgi ctrl 30.8*.
Screening CCCN1CCC2(CC1)C(C#N)=C(N)Oc1c2sc2nc(C)cc(C)c12 returned PostGolgi yeast -2.9, Ecoli WT expand -4.0, PLAP act 1.7 and PostGolgi ctrl -5.8.
Screening COc1ccc(N2CCN(c3oc(-c4ccco4)nc3C#N)CC2)cc1 returned PostGolgi yeast 31.6*, tolC growth inh 33.8, HePTP inh 0.5, Ecoli WT expand 8.0, PLAP act 0.8 and PostGolgi ctrl -3.3.
O=S(=O)(Nc1ccc2oc(-c3ccccc3)nc2c1)c1ccccc1 was read as PostGolgi yeast -0.1, tolC growth inh 100.0*, HePTP inh -4.9, Ecoli WT expand -4.0, PLAP act 1.3 and PostGolgi ctrl 32.7*.
For CC(C)N1C2OC(C3OC4C(O3)N(C(C)C)S(=O)(=O)N4C(C)C)OC2N(C(C)C)S1(=O)=O (stereo not drawn) the results were PostGolgi yeast 103.5*, Ecoli WT expand -6.0, PLAP act 1.1 and PostGolgi ctrl 96.2*.
Screening Nn1cc(-c2ccccc2)nc1SCC(=O)NC1CCS(=O)(=O)C1 (stereo not drawn) returned PostGolgi yeast -3.8, tolC growth inh 6.0, HePTP inh 5.9, Ecoli WT expand 2.0, PLAP act 0.7 and PostGolgi ctrl -8.6.
O=C(c1ccco1)N1CCN(Cc2ccc(Cl)cc2)CC1 was read as PostGolgi yeast -3.8, tolC growth inh -1.2, HePTP inh -2.6, Ecoli WT expand 13.0, PLAP act 1 and PostGolgi ctrl 35.2*.
For N#Cc1c(N)nc(SCC(=O)OCc2ccccc2)c(C#N)c1-c1ccco1 the results were PostGolgi yeast 10.0, tolC growth inh 11.6, HePTP inh -9.9, Ecoli WT expand 1.0, PLAP act 0.8 and PostGolgi ctrl 6.0.
